# The list is not random: actives were taken first. Their share in the collection is about 1.8%.
# Casp6 inh = human caspase-6 inhibitors, primary screen, biochemical, VEID-R110 fluorescence, single point, set 2; P55212; purified caspase-6, Z-VEID-R110 cleavage fluorescence; inhibition, % at 12.5 µM; hit rate 0.53% among 350,000;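 active means mean inhibition across replicates at least about 35%, with every replicate also reaching that limit, limit read from the data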;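 further: 0% = median of neutral control wells and 100% = no fluorescence left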
# UHRF1 MBD2 ctr = UHRF1 methylated DNA binding inhibitors, primary screen, counter-screen for MBD2 inhibitor project, biochemical, TR-FRET, human UHRF1, single concentration; E3 ubiquitin-protein ligase UHRF1 (Homo sapiens), Q96T88; UHRF1 binding to methylated oligo; inhibition, % at 4.4 µM; hit rate 0.75% among 370,000; AID 687016, 2013; in the data active means inhibition above about 21%;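 further: UHRF1 SRA domain binding a hemimethylated CpG hairpin DNA probe; 0% = median of test compound wells and 100% = reference inhibitor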
# TDP2 absorb = human TDP2 enzyme inhibitors, primary screen, biochemical, epi absorbance, recombinant enzyme; inhibition, % at 12.8 µM; AID 720702, 2013; hit rate 0.34% among 370,000; Tyrosyl-DNA phosphodiesterase 2 (Homo sapiens), O95551; T5PNP hydrolysis, p-nitrophenol absorbance 415 nm;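 active means inhibition above the mean of all tested compounds plus 3 SD, set per campaign, cut at about 25% in these data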;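 further: 0% = DMSO with enzyme and 100% = buffer with substrate but no TDP2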
#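 System – recombinant human TDP2 · Quantity – TDP2 enzyme at 120 nM final · Doses – single concentration, 12.8 µM nominal, with 1% DMSO · Incubation – 2 h at 37 °C · Measured by – epi absorbance of p-nitrophenol freed from T5PNP by hydrolysis · Read-out – % inhibition relative to enzyme-containing and enzyme-free wells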
# LEDGF integ inh = blockers of LEDGF/p75-dependent integrase strand transfer – biochemical, TR-FRET, high throughput, primary screen | HIV-1 integrase (with human LEDGF/p75) | TR-FRET IN-LEDGF/p75 DNA integration, Eu/Cy5 | inhibition, % at 3.7 µM | hit rate 0.64% among 370,000;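 active means inhibition above the screen-wide mean plus 3 SD, cut at about 13% in these data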;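 further: signal is the Cy5 over europium emission ratio at 671 and 618 nm; 0% = plate median of compound wells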
# NSD2 inh = NSD2 histone methyltransferase inhibitors, primary screen, biochemical, AlphaScreen, single concentration, set 2 | NSD2 peptide methylation, 120 min | AID 743445, 2014 | hit rate 0.54% among 310,000 | inhibition, % at 12.5 µM | Histone-lysine N-methyltransferase NSD2 (Homo sapiens), O96028; in the data active means inhibition above about 50%
# MBD2 inh = inhibitors of MBD2 binding to methylated DNA, primary screen, biochemical, TR-FRET, DNA-binding domain, human | Methyl-CpG-binding domain protein 2 (Homo sapiens), Q9UBB5 | MBD2 binding to methylated oligonucleotide | inhibition, % at 4.4 µM | hit rate 0.31% among 370,000 | AID 686964, 2013; in the data active means inhibition above about 13%
# Target sequence (Q9UBB5 whole entry, looked up, the tested form may be a part): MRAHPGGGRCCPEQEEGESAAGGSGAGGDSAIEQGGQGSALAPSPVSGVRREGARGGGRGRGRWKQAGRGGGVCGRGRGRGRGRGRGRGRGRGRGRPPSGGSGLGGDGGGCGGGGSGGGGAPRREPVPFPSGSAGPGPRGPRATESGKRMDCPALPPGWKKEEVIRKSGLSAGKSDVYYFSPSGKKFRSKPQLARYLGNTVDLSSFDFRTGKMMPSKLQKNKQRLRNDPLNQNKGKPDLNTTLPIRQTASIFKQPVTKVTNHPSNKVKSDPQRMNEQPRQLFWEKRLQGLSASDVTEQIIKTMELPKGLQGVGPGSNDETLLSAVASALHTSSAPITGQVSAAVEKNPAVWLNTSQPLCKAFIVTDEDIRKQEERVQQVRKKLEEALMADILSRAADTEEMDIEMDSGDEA
# * hit, by the source's call; / = no result shown.
SMILES,Casp6 inh,UHRF1 MBD2 ctr,TDP2 absorb,LEDGF integ inh,NSD2 inh,MBD2 inh
Cn1c(O)c(/C=C2\C=c3ccccc3=NC2=O)c(=O)n(C)c1=O,6,75*,12,-2,2,-5
CC(C)CC1C(C#N)=C(N)Oc2c1c(=O)oc1ccccc21 (centres undefined),2,76*,7,7,/,-2
COc1ccc(C#Cc2ccc([C@@H]3[C@H]4CN(C(=O)Cc5cccnc5)CCCCN4[C@H]3CO)cc2)cc1,0,/,/,/,/,/
COC(=O)[C@@]1(C#N)[C@@H]2C=CC(C(C)=O)=CN2[C@@H](C(N)=O)[C@@H]1c1ccc(F)cc1,9,25*,3,0,3,-4
COc1ccc(/C=C2/C(=O)N(Cc3ccco3)C(=O)N(C(C)C)C2=O)cc1,78*,32*,-9,33*,/,1
COc1ccc(CN2C(=O)NC(=O)/C(=C/c3ccc([N+](=O)[O-])s3)C2=O)cc1,44*,1,10,4,36,-2
O=C1NC(=O)N(c2cccc(Cl)c2)C(=O)/C1=C\c1ccc(Sc2nc3ccccc3[nH]2)o1,70*,12,0,20*,71*,-1
COc1cc2c(cc1O)C[C@H]1NCCc3cc4c(c-2c31)OCO4,16,30*,-10,1,/,23*
CN(C)c1ccc(/C=C/c2cc[n+](C)c3ccccc23)cc1,-18,18,-2,-15,62*,9
CCCNC(=O)[C@H]1[C@H](CO)[C@H]2Cn3c(cccc3=O)[C@H]2N1C,1,/,/,/,/,/
CN(C)[C@@H]1C(=O)C(C(N)=O)=C(O)[C@@]2(O)C(=O)C3=C(O)c4c(O)cccc4[C@@](C)(O)[C@H]3[C@H](O)[C@@H]12,69*,67*,12,61*,/,35*
COc1cccc(N2C(=O)/C(=C/c3ccc(C)o3)C(=O)NC2=S)c1,40*,1,9,4,19,1
CC1CCN(CC#CCOc2ccc(Cl)cc2)CC1,-1,1,13,-3,3,3
COc1cccc(N2C(=O)NC(=O)/C(=C/c3ccc([N+](=O)[O-])s3)C2=O)c1,47*,3,-1,8,28,-1
CC(C)CC#Cc1ccc([C@H]2[C@@H](CO)N3CCCCN(C(=O)Cc4ccccn4)C[C@H]23)cc1,-3,/,/,/,/,/
COc1ccccc1/C=C1\C(=O)NC(=S)N(c2ccccc2)C1=O,/,1,-10,5,5,-2
O=C(c1ccccc1F)N1CCC2(CC1)OCCO2,1,0,-5,-6,0,0
Cc1ccc(/C=C2\C(=O)NC(=S)N(c3ccc(F)cc3)C2=O)s1,31,0,12,3,/,0
O=C(O)[C@H]1[C@H](CO)[C@H]2Cn3c(ccc(-c4ccccc4F)c3=O)[C@@H]1N2C(=O)Nc1ccccc1,-3,/,/,/,/,/
O=C(O)c1cccc2c1NC(C(=O)O)C1CC(Sc3ccccc3[N+](=O)[O-])C(Cl)C21 (centres undefined),/,62*,17,52*,31,21*
CCCN1[C@@H]2Cn3c(ccc(-c4ccccc4)c3=O)[C@H]1[C@@H](C(=O)OC)[C@@H]2CO,0,/,/,/,/,/
C=CCN1C(=O)NC(=O)/C(=C\c2ccc(-c3ccccc3[N+](=O)[O-])o2)C1=O,11,56*,12,4,4,3
COC(=O)[C@@H]1[C@@H](CO)[C@@H]2Cn3c(ccc(-c4ccncc4)c3=O)[C@H]1N2S(=O)(=O)c1ccccc1C,0,/,/,/,/,/
NCC(CC(=O)O)c1ccc(Cl)cc1 (centres undefined),/,25*,2,1,3,9
Cc1ccc(/C=C2\C(=O)NC(=S)N(c3ccc(F)cc3)C2=O)o1,41*,-2,3,5,32,-2
SMILES,Casp6 inh,UHRF1 MBD2 ctr,TDP2 absorb,LEDGF integ inh,NSD2 inh,MBD2 inh
O=C1NC(=O)N(Cc2ccc(F)cc2)C(=O)/C1=C\c1ccc([N+](=O)[O-])s1,32,-3,7,5,40,2
O=C1C(Cl)=CC(=Nc2ccc(O)cc2)C=C1Cl,40*,-6,4,8,/,-9
O=C(Cc1ccccn1)N1CCCCN2[C@H](CO)[C@H](c3ccc(C#Cc4ccccc4)cc3)[C@@H]2C1,-1,/,/,/,/,/
COc1ccc(N2C(=O)/C(=C/c3ccc(N(C)C)o3)C(=O)NC2=S)cc1,11,-23,6,0,/,-17
COc1ccc(C#Cc2ccc([C@@H]3[C@@H](CO)N4CCCCN(C(=O)Cc5ccncc5)C[C@@H]34)cc2)cc1,1,/,/,/,/,/
N#CC1=C(N)Oc2c(c(=O)oc3ccccc23)C1c1ccc(OC(=O)N2CCOCC2)cc1 (centres undefined),1,38*,-4,1,-1,4
COC(=O)C1=C(c2c(C)noc2C)C[C@@H]2CC[C@H]1N2C(=O)N1CCC(C)CC1,0,0,-8,-1,/,3
O=C1NC(=O)N(c2ccccc2F)C(=O)/C1=C/c1ccc(Sc2nc3ccccc3[nH]2)o1,60*,9,10,22*,87*,-5
COc1ccc(C#Cc2ccc([C@H]3[C@H](CO)N4CCCCN(C(=O)Cc5cccnc5)C[C@@H]34)cc2)cc1,0,/,/,/,/,/
CN1C(=O)NC(=O)C(N=Nc2ccc(Cl)cc2)C1=O (centres undefined),47*,4,-13,-7,4,-2
CN(C)c1ccc(CN2CC=C(c3ccc(F)cc3)CC2)cc1,/,9,-10,-1,51*,3
CCCCCCn1c(N)c(C(=O)NCCN2CCOCC2)c2nc3ccccc3nc21,/,-2,-17,0,-5,-5
Cc1ccccc1-c1ccc([C@H]2[C@@H](CO)N3CCCCN(C(=O)Cc4ccccn4)C[C@H]23)cc1,0,/,/,/,/,/
CCCCCCCSc1cc(OC)c(CCNC)cc1OC,/,0,-11,0,69*,1
CCCCn1nnnc1C(CCSC)N1CCC(n2c(=O)[nH]c3ccccc32)CC1 (centres undefined),50*,1,-3,-4,/,-2
O=C1NC(=O)N(Cc2ccco2)C(=O)/C1=C\c1cccn1CCOc1ccc(Cl)cc1,68*,55*,16,61*,19,2

# Source: PubChem
